In ChEMBL document CHEMBL2057186, “Application of the bicyclo[1.1.1]pentane motif as a nonclassical phenyl ring bioisostere in the design of a potent and orally active γ-secretase inhibitor” (J Med Chem, 2012):
pIC50: −log10 of the molar value. Converted amounts (≈) assume the structure as drawn.

Assays:
[1] = test system: Mus musculus; test: Antialzheimer activity in 129/sve mouse assessed as reduction in amyloid beta42 level in brain at 30 mg/kg, po administered as single dose measured at 5 hrs by ELISA relative to vehicle treated control; assay type: functional; design: scale not given: the % may be the effect or the level left
Method in brief: (§1)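 Wild-type male 129/sve mice received a single oral dose in Phosal 50 PG/Tween 80 vehicle. Aβ40 was measured in brain, CSF and plasma and Aβ42 in brain over a time course. Levels are expressed as % of vehicle-treated animals. Values are mean ± SEM, n = 5 or 8 per time point.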

[2] = test system: Mus musculus; test: Antialzheimer activity in 129/sve mouse assessed as reduction in amyloid beta40 level in plasma at 30 mg/kg, po administered as single dose measured at 1 hr by ELISA relative to vehicle treated control; assay type: functional; design: scale not given: the % may be the effect or the level left; method in brief: as §1
[3] = AUC (last) in 129/sve mouse brain at 30 mg/kg, po administered as single dose by LC-MS/MS analysis; assay type: ADME, organism-based; design: time 0 - last, dose 30 mg/kg, route oral
Method in brief: (§2)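 Wild-type male 129/sve mice received a single oral dose in 98% (v/v) Phosal 50 PG / 2% Tween 80. Drug was measured in plasma, brain and CSF. Study was nonserial, so AUC came from mean matrix concentrations at each time point. Values are mean ± SD (n = 4 or 5).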

[4] = AUC (last) in 129/sve mouse cerebrospinal fluid at 30 mg/kg, po administered as single dose by LC-MS/MS analysis; assay type: ADME, organism-based; design: time 0 - last, dose 30 mg/kg, route oral; method in brief: as §2
[5] = Fraction unbound in 129/sve mouse plasma at 30 mg/kg, po administered as single dose; assay type: ADME, organism-based; design: dose 30 mg/kg, route oral
[6] = Fraction unbound in 129/sve mouse brain at 30 mg/kg, po administered as single dose; assay type: ADME, organism-based; design: dose 30 mg/kg, route oral
[7] = species: Homo sapiens; test: Selectivity for human gamma-seretase over notch signalling protein
[8] = Apparent permeability from apical to basal side of dog RRCK cells; assay type: ADME, cell-based, Canis lupus familiaris, MDCKII-LE; details: MDCK
Method in brief: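 Absorptive (A to B) permeability was measured in RRCK cells, a Madin–Darby canine kidney subline isolated for low transporter activity. It estimates intrinsic passive permeability.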

[9] = Thermodynamic solubility of the compound at pH 6.5; assay type: physicochemical; details: buffer, read-out: Therm_solubility
Method in brief: (§3)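 Thermodynamic solubility was measured in aqueous buffer at pH 6.5 and at pH 7.4.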

[10] = Thermodynamic solubility of the compound at pH 7.4; assay type: physicochemical; details: buffer, read-out: Therm_solubility; method in brief: as §3
[11] = test system: P-gp; test: Efflux ratio of apparent permeability from basal to apical side to apical to basal side of MDCK cells expressing human P-gp; assay type: ADME, cell-based, Canis lupus familiaris; details: dog, MDCK-MDR1
Method in brief: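 Monolayers were MDCK cells transfected with the human P-glycoprotein (MDR1) gene. Permeability was measured basolateral-to-apical and apical-to-basolateral, and the BA/AB ratio was reported.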

[12] = biological target: Cytochrome P450 2C9 (Homo sapiens, UniProt P11712); test: Inhibition of CYP2C9 in human liver microsomes using diclofenac as substrate; assay type: ADME, Microsome
Cytochrome P450 2C9, sequence (P11712 whole entry): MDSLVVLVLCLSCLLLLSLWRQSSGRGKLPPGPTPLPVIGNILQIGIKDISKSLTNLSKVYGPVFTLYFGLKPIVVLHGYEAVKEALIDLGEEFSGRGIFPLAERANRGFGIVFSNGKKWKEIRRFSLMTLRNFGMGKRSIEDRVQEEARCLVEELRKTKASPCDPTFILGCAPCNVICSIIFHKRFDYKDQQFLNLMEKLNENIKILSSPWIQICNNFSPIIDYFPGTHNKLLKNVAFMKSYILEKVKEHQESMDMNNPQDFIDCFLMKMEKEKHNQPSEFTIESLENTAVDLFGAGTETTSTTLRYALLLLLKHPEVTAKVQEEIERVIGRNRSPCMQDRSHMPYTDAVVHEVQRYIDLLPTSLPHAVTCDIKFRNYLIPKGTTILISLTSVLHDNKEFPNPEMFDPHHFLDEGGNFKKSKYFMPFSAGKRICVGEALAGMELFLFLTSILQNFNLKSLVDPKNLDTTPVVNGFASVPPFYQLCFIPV

[13] = biological target: Cytochrome P450 2C19 (Homo sapiens, UniProt P33261); test: Inhibition of CYP2C19 in human liver microsomes using (S)-mephenytoin as substrate; assay type: ADME, Microsome
Cytochrome P450 2C19, sequence (P33261 whole entry): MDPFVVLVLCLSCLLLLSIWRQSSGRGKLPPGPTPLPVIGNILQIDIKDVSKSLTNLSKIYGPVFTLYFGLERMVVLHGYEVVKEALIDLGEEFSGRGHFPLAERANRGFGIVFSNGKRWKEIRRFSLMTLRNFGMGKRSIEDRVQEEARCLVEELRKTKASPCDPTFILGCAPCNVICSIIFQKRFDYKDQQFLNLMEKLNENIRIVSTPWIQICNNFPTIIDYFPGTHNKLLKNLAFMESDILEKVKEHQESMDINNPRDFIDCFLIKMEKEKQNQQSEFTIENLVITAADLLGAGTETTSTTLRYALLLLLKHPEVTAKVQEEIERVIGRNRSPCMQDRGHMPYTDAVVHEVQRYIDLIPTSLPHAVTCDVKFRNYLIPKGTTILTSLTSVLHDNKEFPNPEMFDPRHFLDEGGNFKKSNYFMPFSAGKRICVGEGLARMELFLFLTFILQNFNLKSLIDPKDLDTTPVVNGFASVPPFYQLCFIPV

[14] = biological target: Cytochrome P450 3A4 (Homo sapiens, UniProt P08684); test: Inhibition of CYP3A4 in human liver microsomes using midazolam as substrate; assay type: ADME, Microsome
Cytochrome P450 3A4, sequence (P08684 whole entry): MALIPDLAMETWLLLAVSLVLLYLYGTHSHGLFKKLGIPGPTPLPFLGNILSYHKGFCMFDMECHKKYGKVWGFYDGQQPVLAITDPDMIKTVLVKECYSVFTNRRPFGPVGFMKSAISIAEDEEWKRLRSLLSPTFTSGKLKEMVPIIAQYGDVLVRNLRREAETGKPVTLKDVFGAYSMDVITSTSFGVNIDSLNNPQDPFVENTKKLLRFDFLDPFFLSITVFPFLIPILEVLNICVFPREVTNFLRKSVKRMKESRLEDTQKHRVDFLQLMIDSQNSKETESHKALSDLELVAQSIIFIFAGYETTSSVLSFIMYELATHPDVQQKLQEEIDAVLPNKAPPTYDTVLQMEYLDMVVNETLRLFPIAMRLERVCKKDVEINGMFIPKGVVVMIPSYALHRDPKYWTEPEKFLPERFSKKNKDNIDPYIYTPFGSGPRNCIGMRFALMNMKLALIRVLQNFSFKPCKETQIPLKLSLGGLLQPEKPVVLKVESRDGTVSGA

[15] = biological target: Voltage-gated inwardly rectifying potassium channel KCNH2 (Homo sapiens, UniProt Q12809); test: Displacement of dofetilide from human ERG
Voltage-gated inwardly rectifying potassium channel KCNH2, sequence (Q12809 whole entry): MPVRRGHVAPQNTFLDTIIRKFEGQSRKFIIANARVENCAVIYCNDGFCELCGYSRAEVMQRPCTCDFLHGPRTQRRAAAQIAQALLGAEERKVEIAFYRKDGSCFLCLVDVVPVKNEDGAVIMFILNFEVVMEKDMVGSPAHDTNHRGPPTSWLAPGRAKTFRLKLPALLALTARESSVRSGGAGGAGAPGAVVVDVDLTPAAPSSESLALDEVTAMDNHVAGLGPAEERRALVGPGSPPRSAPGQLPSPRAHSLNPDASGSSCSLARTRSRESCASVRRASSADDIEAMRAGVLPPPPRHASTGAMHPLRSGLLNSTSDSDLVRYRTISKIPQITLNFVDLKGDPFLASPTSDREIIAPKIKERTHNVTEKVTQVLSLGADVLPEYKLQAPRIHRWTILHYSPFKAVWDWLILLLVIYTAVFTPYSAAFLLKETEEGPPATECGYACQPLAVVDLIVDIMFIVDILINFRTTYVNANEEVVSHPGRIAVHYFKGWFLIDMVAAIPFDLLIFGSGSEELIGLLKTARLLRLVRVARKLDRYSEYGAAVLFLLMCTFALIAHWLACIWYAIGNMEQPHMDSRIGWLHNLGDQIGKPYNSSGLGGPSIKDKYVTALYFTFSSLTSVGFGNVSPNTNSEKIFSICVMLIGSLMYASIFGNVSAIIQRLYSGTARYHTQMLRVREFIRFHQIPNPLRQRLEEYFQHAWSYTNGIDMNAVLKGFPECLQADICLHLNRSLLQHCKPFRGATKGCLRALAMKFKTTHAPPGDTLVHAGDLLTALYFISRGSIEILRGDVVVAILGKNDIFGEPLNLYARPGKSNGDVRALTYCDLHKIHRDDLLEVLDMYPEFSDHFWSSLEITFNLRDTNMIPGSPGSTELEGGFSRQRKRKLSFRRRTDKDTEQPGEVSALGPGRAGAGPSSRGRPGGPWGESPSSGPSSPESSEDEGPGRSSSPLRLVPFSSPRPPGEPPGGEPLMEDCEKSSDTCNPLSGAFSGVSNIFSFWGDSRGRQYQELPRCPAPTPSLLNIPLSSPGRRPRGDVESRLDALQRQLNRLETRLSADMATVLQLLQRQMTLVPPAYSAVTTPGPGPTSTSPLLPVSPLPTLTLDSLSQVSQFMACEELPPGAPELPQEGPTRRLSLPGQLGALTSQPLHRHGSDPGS

[16] = test system: Liver microsomes; test: Drug metabolism in human liver microsomes assessed as GSH/GSH-EE adduct formation after 60 mins by LC/MS/MS analysis; assay type: ADME, Microsome; details: 1 h
[17] = Cmax in Sprague-Dawley rat at 5 mg/kg, po; assay type: ADME, organism-based; design: dose 5 mg/kg, route oral; details: in vivo
Method in brief: (§4)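 Female rats were dosed once, 1 mg/kg iv (2 mL/kg, 0.5 mg/mL) or 5 mg/kg po (10 mL/kg, 0.5 mg/mL). Vehicle was 40% (w/v) hydroxypropyl-β-cyclodextrin. Plasma was sampled to 24 h. Values are means ± SEM (n = 3).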

[18] = Tmax in Sprague-Dawley rat at 5 mg/kg, po; assay type: ADME, organism-based; design: dose 5 mg/kg, route oral; details: in vivo; method in brief: as §4
[19] = AUC (0 to 24 hrs) in Sprague-Dawley rat at 1 mg/kg, iv; assay type: ADME, organism-based; design: time < 24 hr, dose 1 mg/kg, route intravenous; details: plasma
Method in brief: (§5)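 Single-dose PK in female rats; iv at 1 mg/kg (2 mL/kg, 0.5 mg/mL) and po at 5 mg/kg (10 mL/kg, 0.5 mg/mL), both formulated in 40% (w/v) hydroxypropyl-β-cyclodextrin.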

[20] = AUC (0 to 24 hrs) in Sprague-Dawley rat at 5 mg/kg, po; assay type: ADME, organism-based; design: time < 24 hr, dose 5 mg/kg, route oral; details: plasma; method in brief: as §5
[21] = Half life in Sprague-Dawley rat at 1 mg/kg, iv; assay type: ADME, organism-based; design: dose 1 mg/kg, route intravenous; details: in vivo; method in brief: as §4
[22] = Volume of distribution at steady state in Sprague-Dawley rat at 1 mg/kg, iv; assay type: ADME, organism-based; design: dose 1 mg/kg, route intravenous; details: in vivo, read-out: Vdss; method in brief: as §4
[23] = Ratio of drug level in brain to plasma in Sprague-Dawley rat; assay type: ADME; details: read-out: BPR
[24] = Tmax in 129/sve mouse plasma at 30 mg/kg, po administered as single dose by LC-MS/MS analysis; assay type: ADME, organism-based; design: dose 30 mg/kg, route oral
Method in brief: (§6)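 Single-dose oral PK in wild-type male 129/sve mice. Formulation was 98% (v/v) Phosal 50 PG with 2% Tween 80. Compound was measured in plasma, brain and CSF. Values are means ± standard deviations (n = 4 or 5).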

[25] = Cmax in 129/sve mouse brain at 30 mg/kg, po administered as single dose by LC-MS/MS analysis; assay type: ADME, organism-based; design: dose 30 mg/kg, route oral; method in brief: as §6
[26] = Tmax in 129/sve mouse brain at 30 mg/kg, po administered as single dose by LC-MS/MS analysis; assay type: ADME, organism-based; design: dose 30 mg/kg, route oral; method in brief: as §6
[27] = Ratio of unbound fraction in brain to unbound fraction in plasma in 129/sve mouse at 30 mg/kg, po administered as single dose by LC-MS/MS analysis; assay type: ADME, organism-based; design: dose 30 mg/kg, route oral; details: in vivo
Method in brief: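 Single oral dose of 30 mg/kg in wild-type male 129/sve mice, formulated in 98% (v/v) Phosal 50 PG with 2% Tween 80. Brain, CSF and plasma were sampled nonserially over time, and AUC was taken from mean matrix concentrations. Brain availability = (f_u,brain × [brain]) / (f_u,plasma × [plasma]), with n = 4–5 per group.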

[28] = Cmax in 129/sve mouse cerebrospinal fluid at 30 mg/kg, po administered as single dose by LC-MS/MS analysis; assay type: ADME, organism-based; design: dose 30 mg/kg, route oral; method in brief: as §6
[29] = Tmax in 129/sve mouse cerebrospinal fluid at 30 mg/kg, po administered as single dose by LC-MS/MS analysis; assay type: ADME, organism-based; design: dose 30 mg/kg, route oral; method in brief: as §6
[30] = test system: Mus musculus; test: Antialzheimer activity in 129/sve mouse assessed as reduction in amyloid beta40 level in brain at 30 mg/kg, po administered as single dose measured at 5 hrs by ELISA relative to vehicle treated control; assay type: functional; design: scale not given: the % may be the effect or the level left; method in brief: as §1
[31] = biological target: Gamma-secretase; test: Inhibition of gamma secretase-mediated amyloid beta42 production in human H4 cells expressing human wild-type APP

## NC(=O)[C@@H](CCC(F)(F)F)N(CC12CC(c3ncon3)(C1)C2)S(=O)(=O)c1ccc(Cl)cc1
[1]
  Activity: 31%
[2]
  Activity: 59%
[3]
  AUC(0-t): 12 µM·h
[4]
  AUC(0-t): 0.118 µM·h
[5]
  fraction unbound: 0.0354
[6]
  fraction unbound: 0.026
[7]
  Selectivity Index: 178
[8]
  Papp A→B: 19.3 ×10⁻⁶ cm/s
[9]
  solubility thermodynamic: 19.7 µM (≈ 9.71 µg/mL)
[10]
  solubility thermodynamic: 29.4 µM (≈ 14.5 µg/mL)
[11]
  efflux ratio: 1.66
[12]
  inhibition (INH): Not Active
[13]
  inhibition (INH): Not Active
[14]
  inhibition (INH): Not Active
[15]
  Activity: Not Active
[16]
  Drug metabolism: Not Active
[17]
  Cmax: 1860 nM
[18]
  Tmax: 2 h
[19]
  AUC(0-t) at 24 h: 2.54 µM·h
[20]
  AUC(0-t) at 24 h: 19.4 µM·h
[21]
  half-life: 131 min
[22]
  Vd: 2.12 L/kg
[23]
  Kp: 0.61
[24]
  Tmax: 1 h
[25]
  Cmax: 5.6 µM
[26]
  Tmax: 1 h
[27]
  Ratio: 0.62
[28]
  Cmax: 53 nM
[29]
  Tmax: 1 h
[30]
  Activity: 64%
[31]
  pIC50: 9.75
